In ChEMBL document CHEMBL5230171, “Expanding the structure-activity relationships of alkynyl diphenylurea scaffold as promising antibacterial agents” (RSC Med Chem, 2023):
Converted amounts (≈) assume the structure as drawn. The source made the active and inactive calls.

Key:
[1] = test system: Staphylococcus aureus; experiment: Antibacterial activity against methicillin resistant Staphylococcus aureus 386 assessed as inhibition of bacterial growth incubated for 18 to 20 hrs by CLSI protocol based broth microdilution method; format: functional; settings: time 18-20 hrs
Summary of the method: (§1)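 Broth microdilution against staphylococcal clinical isolates. Each strain was prepared as a 0.5 McFarland suspension and diluted in cation-adjusted Mueller Hinton broth to ~5 × 10^5 CFU mL−1. Serial dilutions of test agents in DMSO stock were incubated with the bacteria, and the MIC was recorded.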

[2] = test system: Staphylococcus epidermidis; experiment: Antibacterial activity against Staphylococcus epidermidis 101 assessed as inhibition of bacterial growth incubated for 18 to 20 hrs by CLSI protocol based broth microdilution method; format: functional; settings: time 18-20 hrs
Summary of the method: (§2)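 Staphylococcal and E. coli strains were diluted from a 0.5 McFarland suspension in cation-adjusted Mueller Hinton broth to ~5 × 10^5 CFU mL−1. They were incubated with serial dilutions of test agent in broth microdilution, and the MIC was recorded.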

[3] = test system: Streptococcus pyogenes; experiment: Antibacterial activity against Streptococcus pyogenes MGAS 1882 assessed as inhibition of bacterial growth incubated for 18 to 20 hrs by CLSI protocol based broth microdilution method; format: functional; settings: time 18-20 hrs
Summary of the method: (§3)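 Streptococci were diluted from a 0.5 McFarland suspension in cation-adjusted Mueller Hinton broth with 5% lysed horse blood. They were incubated with serial dilutions of test agent in broth microdilution, and the MIC was recorded.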

[4] = test system: Staphylococcus aureus; experiment: Antibacterial activity against vancomycin resistant Staphylococcus aureus 12 assessed as inhibition of bacterial growth at 0.5 ug/ml incubated for 18 to 20 hrs by CLSI protocol based broth microdilution method; format: functional, organism-based; settings: dose 0.5 µg/ml, time 18-20 hrs
[5] = test system: Staphylococcus aureus; experiment: Antibacterial activity against vancomycin resistant Staphylococcus aureus 10 assessed as inhibition of bacterial growth at 0.5 ug/ml incubated for 18 to 20 hrs by CLSI protocol based broth microdilution method; format: functional, organism-based; settings: dose 0.5 µg/ml, time 18-20 hrs
[6] = test system: Staphylococcus aureus; experiment: Antibacterial activity against vancomycin resistant Staphylococcus aureus 9 assessed as inhibition of bacterial growth incubated for 18 to 20 hrs by CLSI protocol based broth microdilution method; format: functional; settings: time 18-20 hrs; summary of the method: as §1
[7] = test system: Staphylococcus aureus; experiment: Antibacterial activity against methicillin resistant Staphylococcus aureus 385 assessed as inhibition of bacterial growth at 0.5 ug/ml incubated for 18 to 20 hrs by CLSI protocol based broth microdilution method; format: functional, organism-based; settings: dose 0.5 µg/ml, time 18-20 hrs
[8] = test system: Staphylococcus aureus; experiment: Antibacterial activity against methicillin resistant Staphylococcus aureus 384 assessed as inhibition of bacterial growth incubated for 18 to 20 hrs by CLSI protocol based broth microdilution method; format: functional; settings: time 18-20 hrs; summary of the method: as §1
[9] = test system: Streptococcus mutans; experiment: Antibacterial activity against Streptococcus mutans 25175 assessed as inhibition of bacterial growth incubated for 18 to 20 hrs by CLSI protocol based broth microdilution method; format: functional; settings: time 18-20 hrs; summary of the method: as §3
[10] = test system: Staphylococcus aureus; experiment: Induction of drug resistance in methicillin resistant Staphylococcus aureus NRS384 USA300 assessed as change in MIC measured after 4 passages by broth microdilution method; format: functional, organism-based
Summary of the method: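 Multi-step resistance in MRSA USA300 over 14 consecutive passages, with rifampicin as the control antibiotic. The MIC was determined by broth microdilution at each passage. Resistance was defined as a greater than four-fold rise over the initial MIC.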

[11] = test system: Staphylococcus aureus; experiment: Antibacterial activity against methicillin sensitive Staphylococcus aureus 6538 assessed as inhibition of bacterial growth at 0.5 ug/ml incubated for 18 to 20 hrs by CLSI protocol based broth microdilution method; format: functional, organism-based; settings: dose 0.5 µg/ml, time 18-20 hrs; summary of the method: as §2
[12] = test system: Streptococcus pneumoniae; experiment: Antibacterial activity against Streptococcus pneumoniae 51916 assessed as inhibition of bacterial growth incubated for 18 to 20 hrs by CLSI protocol based broth microdilution method; format: functional; settings: time 18-20 hrs; summary of the method: as §3
[13] = test system: Staphylococcus aureus; experiment: Antibacterial activity against methicillin resistant Staphylococcus aureus 385 assessed as inhibition of bacterial growth incubated for 18 to 20 hrs by CLSI protocol based broth microdilution method; format: functional; settings: time 18-20 hrs; summary of the method: as §1
[14] = test system: Staphylococcus aureus; experiment: Antibacterial activity against methicillin resistant Staphylococcus aureus 123 assessed as inhibition of bacterial growth incubated for 18 to 20 hrs by CLSI protocol based broth microdilution method; format: functional; settings: time 18-20 hrs; summary of the method: as §1
[15] = test system: Staphylococcus aureus; experiment: Antibacterial activity against methicillin sensitive Staphylococcus aureus 6538 assessed as inhibition of bacterial growth incubated for 18 to 20 hrs by CLSI protocol based broth microdilution method; format: functional; settings: time 18-20 hrs; summary of the method: as §1
[16] = test system: Staphylococcus aureus; experiment: Post antibiotic effect against methicillin resistant Staphylococcus aureus NRS384 USA300 assessed as time required for 1 log10 increase in CFU at 5 times of MIC incubated for 2 hrs followed by replacement with drug free medium and measured after 18-24 hrs; format: functional
Summary of the method: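 MRSA USA300 at ~10^6 CFU mL−1 was exposed for 2 h to 5× MIC of test agent, with vancomycin or DMSO as controls. Drug was removed by 1:1000 dilution in fresh TSB. Cultures were incubated at 37 °C with 180 rpm shaking and sampled hourly for 8 h, with viable counts on MSA read after 18–24 h. PAE = T − C, where T and C are the times for a 1 log10 rise in the test and control cultures.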

## C/C(=N\NC(=N)N)c1ccc(NC(=O)Nc2ccc(C#Cc3ccccc3)cc2)cc1
[1]
  MIC: 0.5 µg/mL (≈ 1.22 µM)
[2]
  MIC: 0.5 µg/mL (≈ 1.22 µM)
[3]
  MIC: 0.5 µg/mL (≈ 1.22 µM)
[4]
  Activity: Active
[5]
  Activity: Active
[6]
  MIC: 0.5 µg/mL (≈ 1.22 µM)
[7]
  Activity: Active
[8]
  MIC: 0.5 µg/mL (≈ 1.22 µM)
[9]
  MIC: 0.5 µg/mL (≈ 1.22 µM)
[10]
  Activity: inactive
[11]
  Activity: Active
[12]
  MIC: 0.5 µg/mL (≈ 1.22 µM)
[13]
  MIC: 0.5 µg/mL (≈ 1.22 µM)
[14]
  MIC: 0.5 µg/mL (≈ 1.22 µM)
[15]
  MIC: 0.5 µg/mL (≈ 1.22 µM)
[16]
  Time: 5 h
